These results are taken from ChEMBL document CHEMBL1275356, “Redox-silent tocotrienol esters as breast cancer proliferation and migration inhibitors” (Bioorg Med Chem, 2010).

Molecules are shown by their SMILES. Bounds are passed on as bounds.

Data set [1] in a line: Cytotoxicity against mouse +SA cells after 24 hrs by MTT assay. Type of data set: functional, cell-based. The following applies: +SA cell. Summed up:
(§1)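 Compounds dissolved in DMSO, conjugated overnight to 10% BSA at 37 °C, tested at 0–40 µM, final DMSO <0.1%. +SA cells seeded at 5 × 10⁴/well or CL-S1 at 1 × 10⁵/well (six wells/group), grown 3 days (~70% confluent), then treated 24 h. MTT 0.42 mg/mL, 4 h at 37 °C; crystals dissolved in isopropanol, read at 570 nm. Cell number from standard curve; IC50 by linear regression.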
Background: Tetrazolium assays rely on reduction of a dye to a coloured formazan, in cell work by metabolically active cells.

Data set [2] concerns MDA-MB-231. Description: Antimigratory activity against human MDA-MB-231 at 5 uM after 24 hrs by wound-healing assay. The data set is classed as functional. The following applies: MDA-MB-231, 24 h. Summed up:
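MDA-MB-231 grown in RPMI 1640 with 10 mM HEPES, 4 mM L-glutamine, 10% FBS, 5% CO2, 37 °C. Confluent (>95%) monolayers scratched with pipette tip, washed with PBS, then given compound in DMSO at 5 µM (DMSO vehicle control), in triplicate. After 24 h under serum starvation, cells fixed and Diff Quick stained. Migrated cells counted in ≥3 random 400× fields, mean ± SEM.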

Data set [3] in a line: Solubility of the compound in phosphate buffer at pH 7.4 after up to 24 hrs by HPLC method relative to alpha-tocotrienol. The data set is classed as physicochemical. The following applies: pH 7.4, 24 h. Put shortly: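 About 5.6 mg compound added to 3 mL pH 7.4 phosphate buffer in amber vials and shaken at 25 °C for 24 h. Centrifuged 5000 rpm, 10 min; clear supernatant sampled at 0, 1, 2, 4, 6 and 24 h. Concentration determined by HPLC with UV at 295 nm.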

Data set [4] in a line: Chemical stability of the compound in phosphate buffer at pH 7.4 after 24 hrs by HPLC method relative to zero time concentration. The data set is classed as physicochemical. Put shortly:
(§2)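 500 µg/mL compound dissolved in pH 7.4 phosphate buffer in amber vials and kept at 37 °C. Samples taken at 0, 0.5, 1, 2, 4, 6 and 24 h, mixed with equal volume methanol, analysed by HPLC with UV at 295 nm. Amount expressed relative to the zero-time concentration.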

Data set [5] is described as follows: Stability of the compound in rat plasma after 4 hrs by HPLC method relative to zero time concentration. Type of data set: ADME, cell-free. The following applies: read-out: Stability. Put shortly: (§3)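 50 µg/mL compound dissolved in rat plasma in amber vials and incubated at 37 °C. Samples taken at 0, 0.5, 1, 2, 4, 6 and 24 h, mixed with 100 µL methanol, centrifuged 14,000 rpm for 10 min. Supernatant analysed by HPLC with UV at 295 nm, relative to zero-time concentration.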

Data set [6] is described as follows: Stability of the compound in rat plasma after 24 hrs by HPLC method relative to zero time concentration. The data set is classed as ADME, cell-free. Conditions: read-out: Stability. Summed up:
as §3

Data set [7] in a line: Chemical stability of the compound in phosphate buffer at pH 7.4 after 1 hr by HPLC method relative to zero time concentration. The data set is classed as physicochemical. The following applies: pH 7.4, 1 h. Summed up: as §2
Data set [8] can be described thus: Cytotoxicity against mouse CL-S1 cells assessed as cell viability after 24 hrs by MTT assay. Type of data set: cell-based. Conditions: cl-s1, 24 h. Put shortly: as §1

Regarding `CC(C)=CCC/C(C)=C/CC/C(C)=C/CC[C@]1(C)CCc2cc(OC(=O)c3cc(C(=O)O)ccc3C(=O)O)c(C)c(C)c2O1`, in data set [1], 1.44 µM corresponded to half-maximal inhibition (IC50).
Turning to `CC(C)=CCC/C(C)=C/CC/C(C)=C/CC[C@]1(C)CCc2c(C)c(OC(=O)/C=C\C(=O)O)c(C)c(C)c2O1`, half-maximal inhibition in data set [1] (IC50) required 0.52 µM. Besides, the inhibition (in general, the change of the read-out against control, counted positive when it falls) at 5 µM in data set [2] was 50%. For the same molecule, in data set [3], the “fold change (FC)” value is given as 1000. Moreover, the remaining at 24 h in data set [4] (phosphate buffer, pH 7.4, read-out: Stability) turned out to be 100%; in data set [6] it was 43%. Besides, the remaining at 4 h in data set [5] is 81%.
As for `CC(C)=CCC/C(C)=C/CC/C(C)=C/CC[C@]1(C)CCc2cc(O)c(C)c(C)c2O1` [GAMMA-TOCOTRIENOL], in data set [1], 4 µM corresponded to half-maximal inhibition (IC50).
Turning to `CC(C)=CCC/C(C)=C/CC/C(C)=C/CC[C@]1(C)CCc2c(C)c(O)c(C)c(C)c2O1` [ALPHA-TOCOTRIENOL], in data set [1], the IC50 (as a rule, the concentration needed to halve the response being measured) was determined as 5 µM. For the same molecule, the Stability entry in data set [4] (buffer, pH 7.4, 24 h) is listed as “Unstable”; in data set [7], “Unstable”.
For `CC(=O)Oc1ccc(/C=C/C(=O)Oc2cc3c(c(C)c2C)O[C@](C)(CC/C=C(\C)CC/C=C(\C)CCC=C(C)C)CC3)cc1OC(C)=O`, the IC50 in data set [1] is more than 40 µM. Also, the Activity result in data set [8] is on record as “Non-toxic”.
As for `CC(C)=CCC/C(C)=C/CC/C(C)=C/CC[C@]1(C)CCc2cc(O)cc(C)c2O1` [DELTA-TOCOTRIENOL], in data set [1], half-maximal inhibition (IC50) was put at 3 µM.
Turning to `CC(C)=CCC/C(C)=C/CC/C(C)=C/CC[C@]1(C)CCc2cc(OC(=O)CC(C)CC(=O)O)c(C)c(C)c2O1` (stereo not given in full), in data set [1], the IC50 was determined as 19.2 µM. Moreover, the Activity result in data set [8] is given as “Non-toxic”.
As to `CC(=O)Oc1cc(C(=O)Oc2cc3c(c(C)c2C)O[C@](C)(CC/C=C(\C)CC/C=C(\C)CCC=C(C)C)CC3)cc(OC(C)=O)c1OC(C)=O`, the IC50 in data set [1] is 1.72 µM.
Consider `CC(C)=CCC/C(C)=C/CC/C(C)=C/CC[C@]1(C)CCc2c(C)c(OC(=O)c3ccc(C(=O)O)cc3C(=O)O)c(C)c(C)c2O1`, for which, in data set [1], the IC50 was 1.5 µM. The molecule also yielded an inhibition at 5 µM in data set [2] of 50%.
The molecule `CC(C)=CCC/C(C)=C/CC/C(C)=C/CC[C@]1(C)CCc2cc(OC(=O)/C=C\C(=O)O)cc(C)c2O1` displayed an IC50 in data set [1] of 0.87 µM.
Molecule `CC(C)=CCC/C(C)=C/CC/C(C)=C/CC[C@]1(C)CCc2cc(OC(=O)c3ccccc3)c(C)c(C)c2O1` had an IC50 in data set [1] of 6.55 µM. Also, in data set [8], the Activity result is given as “Non-toxic”. Further, the inhibition at 5 µM in data set [2] was 50%.
In turn, `CC(C)=CCC/C(C)=C/CC/C(C)=C/CC[C@]1(C)CCc2c(C)c(OC(=O)c3cc(C(=O)O)ccc3C(=O)O)c(C)c(C)c2O1` displayed an IC50 in data set [1] of 1.46 µM. This molecule also yielded an inhibition at 5 µM in data set [2] of 50%.
Regarding `CC(C)=CCC/C(C)=C/CC/C(C)=C/CC[C@]1(C)CCc2cc(OC(=O)c3ccc(C(=O)O)cc3C(=O)O)c(C)c(C)c2O1`, in data set [1], the IC50 is 0.62 µM.
In data set [1], `CC(C)=CCC/C(C)=C/CC/C(C)=C/CC[C@]1(C)CCc2cc(OC(=O)/C=C\C(=O)O)c(C)c(C)c2O1` registered an IC50 of 2.3 µM. The molecule also gave an inhibition at 5 µM in data set [2] of 50%.
For `CC(C)=CCC/C(C)=C/CC/C(C)=C/CC[C@]1(C)CCc2cc(OC(=O)c3cc(C(=O)O)ccc3C(=O)O)cc(C)c2O1` the same measures were 1.5 µM and 50%.
